Test system: TZM
Test: Cytotoxicity against human TZM-bl cells by CytoTox-Glo reagent-based assay
Type: cell-based
Summary of the method: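 TZM-bl cells exposed to compound at various concentrations. Cytotoxicity measured by CytoTox-Glo assay.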

## Cc1cc(/C=C/C#N)cc(C)c1Nc1ccnc(Nc2ccc(C#N)cc2)n1 [RILPIVIRINE]
  CC50: > 341 µM

— ChEMBL document CHEMBL4152200, “Targeting the entrance channel of NNIBP: Discovery of diarylnicotinamide 1,4-disubstituted 1,2,3-triazoles as novel HIV-1 NNRTIs with high potency against wild-type and E138K mutant virus” (Eur J Med Chem, 2018)
